The results in this text go back to ChEMBL document CHEMBL1140487, “Construction of polyamine-modified uridine and adenosine derivatives--evaluation of DNA binding capacity and cytotoxicity in vitro” (Bioorg Med Chem, 2007).

Series [1] can be described thus: Toxicity in human L56BrC1 cells after 48 hrs by MTT assay. The class given is cell-based. Summed up: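 L56Br-C1 cells were grown in RPMI 1640 with 10% heat-inactivated FCS, NEAA, insulin and penicillin/streptomycin, at 37 °C, 5% CO2. After seeding at 0.055×10^6 cells/ml and 24 h growth, compounds were added at 0.1, 1, 10 or 100 µM final; controls received PBS. After 1 h MTT, formazan was dissolved in DMSO and A540 read. Results are % of control ± SD.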
(Tetrazolium dyes change colour on reduction, which living cells bring about.)

A further series concerns HCC1937. Description: Toxicity in human HCC1937 cells after 48 hrs by MTT assay. It is filed as cell-based. The following applies: hcc1937, 48 h. Summed up: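 HCC1937 cells were grown in MEM α with 10% heat-inactivated FCS, NEAA, gentamycin, EGF 20 ng/ml and insulin, at 37 °C, 5% CO2. Plateau-phase cells were seeded at 0.055×10^6/ml and compounds added after 24 h at 0.1–100 µM final. Controls got PBS. MTT was added for 1 h, formazan dissolved in DMSO, A540 read. Values are % of control ± SD.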

Series [2] in a line: Toxicity in human SKBR3 cells after 48 hrs by MTT assay. The class given is cell-based. The following applies: sk-br-3, 48 h. Summed up: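 SK-BR-3 cells were grown in RPMI 1640 with 10% FCS, NEAA and penicillin/streptomycin, no insulin, at 37 °C, 5% CO2. Cells were seeded at 0.055×10^6/ml, and 24 h later compounds were added at 0.1–100 µM final (PBS for controls). MTT was added for 1 h, formazan dissolved in DMSO, A540 read; outer wells were excluded. Values are % of control ± SD.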

Series [3] relates to Clupea. Description: Effect on thermal melting point of herring testes DNA at 10 uM. Summed up: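 Herring testes DNA at 100 µM with 10 µM polyamine in 10 mM NaCl. Absorbance read at 260 nm while heating at 0.4 °C/min from 25–98 °C. The system equilibrated 15 min before the first reading, then readings were taken each degree (2 s averaging). Tm was taken from the peak of the first-derivative curve. pH was checked before and after polyamine addition.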

In series [4] the test system is Clupea. Nature of the series: Effect on thermal melting point of herring testes DNA at 1 uM.
In series [5] the test system is Clupea. Nature of the series: Effect on thermal melting point of herring testes DNA at 100 uM.
The subject of series [6] is Clupea. Nature of the series: Effect on thermal melting point of herring testes DNA at 50 uM.

One may read the ΔTm as the shift of the melting midpoint relative to a reference.

On to `NCCCNCCCN` [NORSPERMIDINE], for which the Activity result (in series [1]; in the series with HCC1937; in series [2]) was “Non-toxic” in each case. Further, the Tm with Clupea [3] turned out to be 77 °C. The shift in melting temperature (ΔTm) in the series on Clupea [3] amounted to 12 °C.
As to `NCCCN(CCCN)CC(=O)O`, the Tm in the series on Clupea [4] amounted to 62 °C; with Clupea [3] it was 61 °C; in the series on Clupea [5] it was 50 °C. Further, the ΔTm is -3 °C with Clupea [4], -4 °C with Clupea [3] and -15 °C in the series with Clupea [5]. Moreover, the Activity result (in series [1]; in the series with HCC1937; in series [2]) was “Non-toxic” in each case.
Regarding `NCCCN(CCCN)CC(=O)NCC#Cc1nc(N)c2ncn([C@@H]3O[C@H](CO)[C@@H](O)[C@H]3O)c2n1`, the Activity entry (in series [1]; with HCC1937; in series [2]) was “Non-toxic” throughout. In addition, the Tm in the series with Clupea [3] was determined as 66 °C. Further, the shift in melting temperature (ΔTm) in the series with Clupea [3] was determined as 1 °C.
As to `C#CCNC(=O)CN(CCCN)CCCN`, the Activity result (in series [1]; in the series with HCC1937; in series [2]) was “Non-toxic” throughout. For the same compound, the Tm in the series with Clupea [6] came to 52 °C; with Clupea [3], 58 °C; in the series with Clupea [5], 51 °C. Also, the thermal shift (ΔTm) was -13 °C in the series on Clupea [6], -7 °C in the series on Clupea [3] and -14 °C with Clupea [5].
With `NCCCN(CCCN)CC(=O)NCC#Cc1cn([C@@H]2O[C@H](CO)[C@@H](O)[C@H]2O)c(=O)[nH]c1=O`, the Activity entry (in series [1]; in the series with HCC1937; in series [2]) was “Non-toxic” each time. In the series with Clupea [3], the Tm turned out to be 66.5 °C. In the series with Clupea [3], the shift in melting temperature (ΔTm) is 1.5 °C.
